Assay results: ChEMBL document CHEMBL1914423, “New imidazo[2,1-b]thiazole derivatives: synthesis, in vitro anticancer evaluation, and in silico studies” (Eur J Med Chem, 2011)

How the values were obtained:
Format in all cases: functional
[1] = tested on: MDA-MB-468; experiment: Anticancer activity against human MDA-MB-468 cells after 48 hrs by SRB assay; conditions: MDA-MB-468, 48 h
[2] = tested on: UO-31; experiment: Anticancer activity against human UO31 cells after 48 hrs by SRB assay; conditions: UO-31, 48 h
Summary of the method: (§1)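 NCI-60 five-dose mode: cells in RPMI 1640 with 5% FBS and 2 mM glutamine, plated at 5000–40,000 cells/well, and preincubated 24 h, with time-zero plates TCA-fixed. Drug given at five concentrations (10-fold or ½-log serial dilutions). Cold TCA fixation 60 min at 4 °C, SRB stain, Tris solubilization, A515. IC50 taken where [(Ti−Tz)/(C−Tz)]×100 = 50.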

[3] = tested on: RXF 393; experiment: Anticancer activity against human RXF393 cells after 48 hrs by SRB assay; conditions: RXF 393, 48 h
[4] = tested on: RPMI-8226; experiment: Anticancer activity against human RPMI8226 cells after 48 hrs by SRB assay; conditions: RPMI-8226, 48 h
[5] = tested on: NCI/ADR-RES; experiment: Anticancer activity against human NCI/ADR-RES cells after 48 hrs by SRB assay
[6] = tested on: TK-10; experiment: Anticancer activity against human TK10 cells after 48 hrs by SRB assay; conditions: TK-10, 48 h; summary of the method: as §1
[7] = tested on: MDA-MB-231; experiment: Anticancer activity against human MDA-MB-231 cells after 48 hrs by SRB assay; conditions: MDA-MB-231, 48 h
Summary of the method: (§2)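 NCI five-dose screen. Cells in RPMI 1640 with 5% FBS and 2 mM L-glutamine, seeded at 5000–40,000 cells/well according to doubling time, then pre-incubated 24 h at 37 °C in 5% CO2. Drugs dissolved in DMSO, five concentrations by 10-fold or 1/2-log dilution. Cells fixed with TCA, SRB-stained, A515 read. IC50 solved from [(Ti−Tz)/(C−Tz)]×100 = 50.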

[8] = tested on: NCI-H226; experiment: Anticancer activity against human NCI-H226 cells after 48 hrs by SRB assay; conditions: NCI-H226, 48 h
[9] = tested on: MOLT-4; experiment: Anticancer activity against human MOLT4 cells after 48 hrs by SRB assay; conditions: MOLT-4, 48 h
[10] = tested on: HCT-116; experiment: Anticancer activity against human HCT116 cells after 48 hrs by SRB assay; conditions: HCT-116, 48 h; summary of the method: as §2
[11] = tested on: SK-MEL-5; experiment: Anticancer activity against human SK-MEL-5 cells after 48 hrs by SRB assay; conditions: SK-MEL-5, 48 h
[12] = tested on: M14; experiment: Anticancer activity against human M14 cells after 48 hrs by SRB assay; conditions: M14, 48 h; summary of the method: as §2
[13] = tested on: UACC-62; experiment: Anticancer activity against human UACC62 cells after 48 hrs by SRB assay; conditions: UACC-62, 48 h; summary of the method: as §1
[14] = tested on: OVCAR-8; experiment: Anticancer activity against human OVCAR8 cells after 48 hrs by SRB assay; conditions: OVCAR-8, 48 h
[15] = tested on: SNB-19; experiment: Anticancer activity against human SNB19 cells after 48 hrs by SRB assay; conditions: SNB-19, 48 h
[16] = tested on: NCI-H23; experiment: Anticancer activity against human NCI-H23 cells after 48 hrs by SRB assay; conditions: NCI-H23, 48 h
[17] = tested on: HOP-62; experiment: Anticancer activity against human HOP62 cells after 48 hrs by SRB assay; conditions: HOP-62, 48 h; summary of the method: as §2
[18] = tested on: A549; experiment: Anticancer activity against human A549 cells after 48 hrs by SRB assay; conditions: A549, 48 h; summary of the method: as §2
[19] = tested on: SK-MEL-28; experiment: Anticancer activity against human SK-MEL-28 cells after 48 hrs by SRB assay; conditions: SK-MEL-28, 48 h
[20] = tested on: UACC-257; experiment: Anticancer activity against human UACC257 cells after 48 hrs by SRB assay; conditions: UACC-257, 48 h; summary of the method: as §1
[21] = tested on: ACHN; experiment: Anticancer activity against human ACHN cells after 48 hrs by SRB assay; summary of the method: as §2
[22] = tested on: NCI-H460; experiment: Anticancer activity against human NCI-H460 cells after 48 hrs by SRB assay; conditions: NCI-H460, 48 h
[23] = tested on: MCF7; experiment: Anticancer activity against human MCF7 cells after 48 hrs by SRB assay; conditions: MCF7, 48 h; summary of the method: as §2
[24] = tested on: SN12C; experiment: Anticancer activity against human SN12C cells after 48 hrs by SRB assay
[25] = tested on: PC-3; experiment: Anticancer activity against human PC3 cells after 48 hrs by SRB assay; conditions: PC-3, 48 h
[26] = tested on: SF-539; experiment: Anticancer activity against human SF539 cells after 48 hrs by SRB assay; conditions: SF-539, 48 h
[27] = tested on: SNB-75; experiment: Anticancer activity against human SNB75 cells after 48 hrs by SRB assay; conditions: SNB-75, 48 h
[28] = Anticancer activity against human Hs 578T cells after 48 hrs by SRB assay; summary of the method: as §2
[29] = tested on: MDA-MB-435; experiment: Anticancer activity against human MDA-MB-435 cells after 48 hrs by SRB assay; conditions: MDA-MB-435, 48 h; summary of the method: as §2
[30] = read-out: LC50 (the source's name)

O=C(NCCNc1nccc(-c2c(-c3cccc(O)c3)nc3sccn23)n1)c1ccccc1
GI50 [1]: 3.6 µM
TGI [1]: 28.7 µM
CC50 [1, 30]: > 100 µM
GI50 [2]: 12.2 µM
TGI [2]: 88.7 µM
CC50 [2, 30]: > 100 µM
GI50 [3]: 4.14 µM
TGI [3]: 22.2 µM
CC50 [3, 30]: 98.1 µM
GI50 [4]: 6.97 µM
TGI [4]: 25.3 µM
GI50 [5]: 34.8 µM
TGI [5]: > 100 µM
CC50 [5, 30]: > 100 µM
GI50 [6]: 11.7 µM
TGI [6]: 37.1 µM
CC50 [6, 30]: > 100 µM
GI50 [7]: 7.05 µM
TGI [7]: 31.5 µM
CC50 [7, 30]: > 100 µM
GI50 [8]: 7.95 µM
TGI [8]: 45.3 µM
GI50 [9]: 13.5 µM
TGI [9]: 74.2 µM
CC50 [9, 30]: > 100 µM
GI50 [10]: 4.82 µM
TGI [10]: 17.5 µM
CC50 [10, 30]: 49.6 µM
GI50 [11]: 4.15 µM
TGI [11]: 17.5 µM
CC50 [11, 30]: 43.4 µM
GI50 [12]: 0.434 µM
TGI [12]: 12.3 µM
CC50 [12, 30]: 37.3 µM
GI50 [13]: 0.211 µM
TGI [13]: 1.37 µM
CC50 [13, 30]: 25.2 µM
GI50 [14]: 11.1 µM
TGI [14]: 78.8 µM
CC50 [14, 30]: > 100 µM
GI50 [15]: 29.4 µM
TGI [15]: > 100 µM
CC50 [15, 30]: > 100 µM
GI50 [16]: 10 µM
TGI [16]: 30.7 µM
GI50 [17]: 23.5 µM
TGI [17]: 94.2 µM
GI50 [18]: 9.21 µM
TGI [18]: 46.5 µM
GI50 [19]: 0.336 µM
TGI [19]: 99.1 µM
CC50 [19, 30]: > 100 µM
GI50 [20]: 0.489 µM
TGI [20]: 18.5 µM
CC50 [20, 30]: > 100 µM
GI50 [21]: 6.43 µM
TGI [21]: 34.9 µM
CC50 [21, 30]: > 100 µM
GI50 [22]: 10.4 µM
TGI [22]: 27.5 µM
GI50 [23]: 3.24 µM
TGI [23]: 14.9 µM
CC50 [23, 30]: 46.5 µM
GI50 [24]: 9.04 µM
TGI [24]: 38.4 µM
CC50 [24, 30]: > 100 µM
GI50 [25]: 11.9 µM
TGI [25]: 65.7 µM
CC50 [25, 30]: > 100 µM
GI50 [26]: 11.3 µM
TGI [26]: 36.8 µM
CC50 [26, 30]: > 100 µM
GI50 [27]: 3.27 µM
TGI [27]: 28.1 µM
CC50 [27, 30]: > 100 µM
GI50 [28]: 4.86 µM
TGI [28]: 38.3 µM
CC50 [28, 30]: > 100 µM
GI50 [29]: 0.578 µM
TGI [29]: 12.8 µM
CC50 [29, 30]: 71.3 µM
